Screens (PubChem)
pPAFAH FP inh – pPAFAH (human) enzyme inhibition; AID 463082; recombinant pPAFAH, FP-rhodamine probe fluorescence polarization; Q13093; inhibition, % at 3.39 µM; 330,000 tested, 1.5% active;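 active = inhibition above the mean inhibition across the screen plus 3 SD, cut at about 25% in these data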;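 note: inhibitors block binding of the rhodamine activity-based probe so polarization drops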
ASAP1 GAP inh – inhibitors of human ASAP1 ArfGAP activity; Q9ULH1; ASAP1-stimulated ARF1 GTP hydrolysis, GDP FP detection; inhibition, % at 16.5 µM; 360,000 tested, 0.19% active; in the data active = inhibition above about 25%
Target sequence (Q9ULH1 325-724 limits assumed): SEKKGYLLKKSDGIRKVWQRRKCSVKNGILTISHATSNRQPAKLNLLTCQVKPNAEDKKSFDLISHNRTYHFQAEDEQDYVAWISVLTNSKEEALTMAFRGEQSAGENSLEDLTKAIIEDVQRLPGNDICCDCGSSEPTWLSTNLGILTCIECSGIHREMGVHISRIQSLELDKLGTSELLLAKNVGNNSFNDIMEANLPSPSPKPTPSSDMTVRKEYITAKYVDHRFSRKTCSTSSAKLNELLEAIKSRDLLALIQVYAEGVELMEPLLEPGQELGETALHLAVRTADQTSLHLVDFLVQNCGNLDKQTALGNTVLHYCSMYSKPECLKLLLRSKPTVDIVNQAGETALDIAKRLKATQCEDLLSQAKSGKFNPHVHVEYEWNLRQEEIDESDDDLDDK
PAFAH2 inh – PAFAH2 (human) inhibition; Q99487; recombinant PAFAH2, FP-rhodamine activity probe, fluorescence polarization; inhibition, % at 3.39 µM; 340,000 tested, 0.99% active; AID 492956;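 active = inhibition above the mean over all tested compounds plus 3 SD, cut at about 30% in these data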;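 note: inhibitors block probe labeling of enzyme so polarization drops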
ARFGAP1 inh – rat ARFGAP1 inhibition; Q62848; Arfgap1-stimulated ARF1 GTP hydrolysis, GDP FP detection; inhibition, % at 16.5 µM; 360,000 tested, 0.26% active;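 active = inhibition above a per-plate limit, mean inhibition of low control wells plus 3 SD, cut at about 25% in these data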
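system = rat Arfgap1 catalytic domain, aa 1-136 | technique = FP, GDP Alexa 633 tracer displaced from anti-GDP antibody, 620/688 nm | compound = one concentration, 16.5 µM, DMSO 1.26% | medium = HEPES-based buffer, pH 7.5 | timing = compound-enzyme preincubation 20 min, reaction 120 min, detection 60 min, 25 °C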
PAFAH1B3 FP inh – blocks human PAF acetylhydrolase 1B catalytic subunit 3. Q15102. recombinant PAFAH1B3, FP-rhodamine probe, fluorescence polarization. inhibition, % at 3.39 µM. 340,000 tested, 0.28% active;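 active = inhibition above the screen-wide average of all tested compounds plus 3 SD, cut at about 25% in these data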
PAFAH1B2 inh – inhibitors of human PAFAH1B2 | P68402 | recombinant PAFAH1B2, FP-rhodamine activity probe, fluorescence polarization | inhibition, % at 3.39 µM | 340,000 tested, 1.2% active;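 active = inhibition above the mean of all tested compounds plus 3 SD, cut at about 24% in these data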
Target sequence (P68402 whole entry, looked up): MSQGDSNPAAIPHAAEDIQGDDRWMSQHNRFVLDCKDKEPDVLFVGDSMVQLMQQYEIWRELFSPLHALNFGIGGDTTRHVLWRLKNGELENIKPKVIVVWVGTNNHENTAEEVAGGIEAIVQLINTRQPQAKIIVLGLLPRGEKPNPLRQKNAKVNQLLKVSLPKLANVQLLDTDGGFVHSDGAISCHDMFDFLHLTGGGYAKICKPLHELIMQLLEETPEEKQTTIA
PAFAH2 confirm – PAFAH2 (human) inhibition, confirmed; shares compounds with PAFAH2 inh; recombinant PAFAH2, FP-rhodamine activity probe, fluorescence polarization; inhibition, % at 3.39 µM; 2,300 tested, 65% active; AID 493030;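 active = mean inhibition over three repeats above a set limit taken from the earlier primary screen, cut at about 30% in these data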;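 note: inhibitor blocks binding of rhodamine activity probe so polarization falls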
A number is an active result; n = inactive; x = no result given. The list is not random: actives were taken first. Their share in the collection is about 2.7%.

SMILES | pPAFAH FP inh | ASAP1 GAP inh | PAFAH2 inh | ARFGAP1 inh | PAFAH1B3 FP inh | PAFAH1B2 inh | PAFAH2 confirm
Cc1ccc(NC(=O)COC(=O)c2ccc(Cl)nc2)cc1S(=O)(=O)N1CCCCC1 | n | n | 36 | n | n | n | 38
C#CCNc1cccc2c1S(=O)(=O)N[C@H](C)CO2 | x | n | x | n | x | x | x
O=C(COC(=O)C1CC1)NC(=O)c1ccccc1 | n | n | 32 | n | n | n | n
COc1ccc(CCNC(=O)COC(=O)c2cccs2)cc1 | x | n | 43.8 | n | n | n | 33.8
COc1cccc(CSc2nccn2C)c1 | n | n | n | n | n | n | x
C=CCNC(=O)/C(C#N)=C/c1ccccc1Cl | n | n | n | n | n | n | x
Cc1c[nH]c2cccc(OCC(CNC(C)(C)C)OC(=O)c3ccccc3)c12 (stereo not drawn) | n | n | n | n | n | n | x
COc1cc(C(=O)OCC(=O)NCC2CCCCC2)ccc1OCC(C)C | n | n | 68 | n | n | n | 61
COc1ccc(C(=O)NCC2CCN(C(=O)C(=O)c3cc4ccccc4o3)CC2)cc1 | x | n | x | n | x | x | x
O=C(COC(=O)c1ccccc1)NCc1cccs1 | n | n | 36.4 | n | n | n | n
CC1CC1C(=O)OCC(=O)Nc1ncc(Cl)cc1Cl (stereo not drawn) | n | n | 31.2 | n | n | n | n
O=C(NC1CCCCC1)C(c1ccncc1)N(Cc1ccc2c(c1)OCO2)C(=O)c1cnsn1 (stereo not drawn) | n | n | 33 | n | n | n | n
COc1cccc(C(=O)OCC(=O)NCCC2=CCCCC2)c1 | n | n | 37.6 | n | n | n | n
Cc1ccc(C2(C)NC(=O)N(CC(=O)NC(C)c3ccccc3)C2=O)cc1 (stereo not drawn) | n | n | n | n | n | n | x
CCCCNC(=O)c1onc(CSc2ccccc2CC)c1C(=O)O | n | n | 58 | n | n | n | 44
N#Cc1ccccc1NC(=O)COC(=O)/C=C/c1ccc(S(=O)(=O)N2CCOCC2)cc1 | n | n | 50.5 | n | n | n | 31.1
COc1ccc(-c2ccc3c(n2)CCCN3S(=O)(=O)c2ccc(C#N)cc2)cc1 | x | n | x | n | x | x | x
CCOc1cc(/C=C(/C#N)c2nc3ccccc3[nH]2)ccc1OCc1ccc(C(=O)O)o1 | n | n | n | n | n | n | x
CC(=O)c1c(C)[nH]c(C(=O)OCC(=O)Nc2cccc(S(=O)(=O)N(C)C)c2)c1C | n | n | 31 | n | n | n | 31
O=Cc1ccc(C(=O)OCC(=O)NCc2ccco2)cc1 | n | n | n | n | n | n | x
O=C(COC(=O)/C=C/c1ccccc1[N+](=O)[O-])NCC(F)(F)F | n | n | 30 | n | n | n | n
CN(CC(CC(=O)Nc1nncs1)c1ccccc1)S(=O)(=O)c1ccc(Br)cc1 (stereo not drawn) | n | n | n | n | n | n | x
CCc1ccc(NC(=O)COC(=O)CCc2nc3cc(S(=O)(=O)N(CC)CC)ccc3n2C)cc1 | n | n | 63 | n | n | n | 75
COC(=O)c1ccccc1S(=O)(=O)C(C)(C)C | n | n | n | n | n | n | x
Cc1nn(Cc2ccccc2)c(Cl)c1C(=O)OCc1nnc(-c2ccccc2)o1 | n | n | 31.6 | n | n | n | n
SMILES | pPAFAH FP inh | ASAP1 GAP inh | PAFAH2 inh | ARFGAP1 inh | PAFAH1B3 FP inh | PAFAH1B2 inh | PAFAH2 confirm
Cc1noc(C)c1COC(=O)CNC(=O)c1ccc(Cl)cc1 | n | n | n | n | n | n | x
CC(=O)O[C@H]1C[C@@H](n2cnc3c(Cl)ncnc32)[C@@H]2OC(C)(C)O[C@@H]21 | x | n | x | n | x | x | x
Cc1[nH]c2ccccc2c1N=Nc1cccc(C(=O)O)c1 | n | n | n | n | n | n | x
CC(C)=CC(=O)OCC(=O)Nc1ccc(SC(F)F)cc1 | n | n | 78.3 | n | n | n | 84.6
COc1ccc(C(=O)OCC(=O)NC23CC4CC(CC(C4)C2)C3)c(OC)c1OC | n | n | 86 | n | n | n | 86
COc1ccc(OC)c(/C=C/C(=O)OCC(=O)NCc2ccccc2)c1 | n | n | 46 | n | n | n | n
COC(=O)c1c(-c2c(Cl)cccc2Cl)noc1NC(=O)NN1CCCCC1 | n | n | 74.6 | n | n | n | 68.2
Cc1sc2nc(-c3cccs3)oc(=O)c2c1C | n | n | 63.3 | n | n | n | 67.4
N/C(=N\OC(=O)c1cccs1)C1(c2ccc(Cl)cc2Cl)CC1 | n | n | 58 | n | n | n | 30
CN(C)S(=O)(=O)c1ccc(Cl)c(NC(=O)COC(=O)/C=C/c2ccco2)c1 | n | n | 46.1 | n | n | n | 46.9
COc1ccc(/C=N/N=C2/NC(=O)C(CC(=O)O)S2)cc1OCc1ccc(Cl)cc1 (stereo not drawn) | n | n | n | n | n | n | x
O=[N+]([O-])c1ccc(Sc2nc3ccccc3[nH]2)c(Cl)c1 | x | n | x | n | x | x | x
Cc1cc(C(=O)N/N=C/c2c3ccccc3cc3ccccc23)n[nH]1 | n | n | n | n | n | n | x
COc1ccc(-c2csc(NC(=O)c3nc(-c4ccccc4)oc3C)n2)cc1 | n | n | n | n | n | n | x
CCOC(=O)C1=C(C(=O)OCC)C2N(Cc3ccc(C#N)cc3)c3ccccc3[C@@]23C[C@@H](C(=O)OC)N(S(=O)(=O)c2ccccc2)C3=N1 (stereo partly drawn) | x | n | x | n | x | x | x
N#CCS(=O)(=O)c1cccc[n+]1[O-] | x | n | x | n | x | x | x
N#CCCn1cc(/C=N/O)c(-c2ccccc2)n1 | n | n | n | n | n | n | x
CCN(CC)S(=O)(=O)c1ccc2c(c1)nc(CCC(=O)OCC(=O)Nc1cc(Cl)cc(Cl)c1)n2C | n | n | 73 | n | n | n | 84
COc1ccc(Cl)cc1NC(=O)C1CC(c2ccccc2Cl)=NO1 (stereo not drawn) | x | n | x | n | x | x | x
CC(NC(=O)COC(=O)c1ccco1)c1ccccc1 (stereo not drawn) | n | n | 32 | n | n | n | n
C=CCOC(=O)c1cc(-c2ccc(/C=C3\C(=O)NC(=O)C(C#N)=C3C)o2)ccc1Cl | x | n | 42 | n | n | n | n
OC(c1ccccc1)(c1ccccc1)C1CCN(CCCOc2ccc(C(F)(F)F)cc2)CC1 | x | n | x | n | x | x | x
Cc1ccc(/C=C/C(=O)Nc2sc3c(c2C#N)CCCC3)o1 | n | n | n | n | n | n | x
Cc1cc(S(=O)(=O)N2CCN(c3ccccc3F)CC2)ccc1-n1cnnn1 | n | n | n | n | n | n | x
NS(=O)(=O)c1cccc(NC(=O)COC(=O)c2ccccc2C(=O)c2ccccc2)c1 | n | n | 54 | n | n | n | 51
O=C(COC(=O)c1ccc2c(c1)OCCO2)Nc1ccc(F)cc1F | n | n | 77 | n | n | n | 62
